Results reported in ChEMBL document CHEMBL5058577, “EUbOPEN Chemogenomics Library 2 (Multiplex)” (2022).

System: U2OS
Assay: Multiplex assay against U2OS
Type: toxicity, cell-based
Conditions: human
Procedure, shortened: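 Tubulin, mitochondrial-mass and membrane-permeability phenotypes are per cents of healthy-nucleus cells. Cells were gated by CellPathfinder machine learning into Hoechst high-intensity objects or normal cells, normal cells into healthy, pyknosed or fragmented nuclei, and pyknosed cells into mitotic or apoptotic. Before that, live cells stained at seeding with Hoechst33342, BioTracker Green Microtubule Cytoskeleton Dye, MitoTracker Red and Annexin V Alexa Fluor 680 were imaged on a CQ1 microscope at 37°C and 5% CO2 after compound addition.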

[1] = 12 h, 1 µM, compound concentration 1 uM, replicate 1
[2] = 12 h, 1 µM, compound concentration 1 uM, replicate 2
[3] = 12 h, 10 µM, compound concentration 10 uM, replicate 1
[4] = 12 h, 10 µM, compound concentration 10 uM, replicate 2
[5] = 24 h, 1 µM, compound concentration 1 uM, replicate 1
[6] = 24 h, 1 µM, compound concentration 1 uM, replicate 2
[7] = 24 h, 10 µM, compound concentration 10 uM, replicate 1
[8] = 24 h, 10 µM, compound concentration 10 uM, replicate 2
[9] = 48 h, 1 µM, compound concentration 1 uM, replicate 1
[10] = 48 h, 1 µM, compound concentration 1 uM, replicate 2
[11] = 48 h, 10 µM, compound concentration 10 uM, replicate 1
[12] = 48 h, 10 µM, compound concentration 10 uM, replicate 2

SMILES: Cc1sc2c(c1C)C(c1ccc(Cl)cc1)=N[C@@H](CC(=O)NCCCCCCCCNC(=O)COc1cccc3c1C(=O)N(C1CCC(=O)NC1=O)C3=O)c1nnc(C)n1-2 (stereo partly specified)
- Population Apoptotic (%) [1]: 93%
- Population Fragmented Nuclei (%) [1]: 43%
- Population Healthy Nuclei (%) [1]: 49%
- Population Hoechst High Intensity Objects (%) [1]: 11%
- Population Membrane Permeable-Phenotype (%) [1]: 9%
- Population Mitochondria Different-Phenotype (%) [1]: 4%
- Population Mitotic Cells (%) [1]: 6%
- Population Normal (%) [1]: 88%
- Population Pyknosed Nuclei (%) [1]: 6%
- Population Tubulin-Different-Phenotype (%) [1]: 5%
- Total Cell Count [1]: 269
- Population Apoptotic (%) [2]: 87%
- Population Fragmented Nuclei (%) [2]: 13%
- Population Healthy Nuclei (%) [2]: 80%
- Population Hoechst High Intensity Objects (%) [2]: 0%
- Population Membrane Permeable-Phenotype (%) [2]: 5%
- Population Mitochondria Different-Phenotype (%) [2]: 1%
- Population Mitotic Cells (%) [2]: 12%
- Population Normal (%) [2]: 99%
- Population Pyknosed Nuclei (%) [2]: 5%
- Population Tubulin-Different-Phenotype (%) [2]: 3%
- Total Cell Count [2]: 136
- Population Apoptotic (%) [3]: 86%
- Population Fragmented Nuclei (%) [3]: 31%
- Population Healthy Nuclei (%) [3]: 55%
- Population Hoechst High Intensity Objects (%) [3]: 5%
- Population Membrane Permeable-Phenotype (%) [3]: 2%
- Population Mitochondria Different-Phenotype (%) [3]: 4%
- Population Mitotic Cells (%) [3]: 13%
- Population Normal (%) [3]: 94%
- Population Pyknosed Nuclei (%) [3]: 13%
- Population Tubulin-Different-Phenotype (%) [3]: 0%
- Total Cell Count [3]: 233
- Population Apoptotic (%) [4]: 100%
- Population Fragmented Nuclei (%) [4]: 19%
- Population Healthy Nuclei (%) [4]: 75%
- Population Hoechst High Intensity Objects (%) [4]: 0%
- Population Membrane Permeable-Phenotype (%) [4]: 17%
- Population Mitochondria Different-Phenotype (%) [4]: 12%
- Population Mitotic Cells (%) [4]: 0%
- Population Normal (%) [4]: 99%
- Population Pyknosed Nuclei (%) [4]: 4%
- Population Tubulin-Different-Phenotype (%) [4]: 12%
- Total Cell Count [4]: 117
- Population Apoptotic (%) [5]: 100%
- Population Fragmented Nuclei (%) [5]: 42%
- Population Healthy Nuclei (%) [5]: 51%
- Population Hoechst High Intensity Objects (%) [5]: 11%
- Population Membrane Permeable-Phenotype (%) [5]: 8%
- Population Mitochondria Different-Phenotype (%) [5]: 3%
- Population Mitotic Cells (%) [5]: 0%
- Population Normal (%) [5]: 88%
- Population Pyknosed Nuclei (%) [5]: 6%
- Population Tubulin-Different-Phenotype (%) [5]: 5%
- Total Cell Count [5]: 297
- Population Apoptotic (%) [6]: 92%
- Population Fragmented Nuclei (%) [6]: 12%
- Population Healthy Nuclei (%) [6]: 80%
- Population Hoechst High Intensity Objects (%) [6]: 2%
- Population Membrane Permeable-Phenotype (%) [6]: 5%
- Population Mitochondria Different-Phenotype (%) [6]: 2%
- Population Mitotic Cells (%) [6]: 7%
- Population Normal (%) [6]: 97%
- Population Pyknosed Nuclei (%) [6]: 7%
- Population Tubulin-Different-Phenotype (%) [6]: 4%
- Total Cell Count [6]: 174
- Population Apoptotic (%) [7]: 100%
- Population Fragmented Nuclei (%) [7]: 34%
- Population Healthy Nuclei (%) [7]: 53%
- Population Hoechst High Intensity Objects (%) [7]: 8%
- Population Membrane Permeable-Phenotype (%) [7]: 4%
- Population Mitochondria Different-Phenotype (%) [7]: 5%
- Population Mitotic Cells (%) [7]: 0%
- Population Normal (%) [7]: 91%
- Population Pyknosed Nuclei (%) [7]: 12%
- Population Tubulin-Different-Phenotype (%) [7]: 2%
- Total Cell Count [7]: 245
- Population Fragmented Nuclei (%) [8]: 27%
- Population Healthy Nuclei (%) [8]: 65%
- Population Hoechst High Intensity Objects (%) [8]: 0%
- Population Membrane Permeable-Phenotype (%) [8]: 21%
- Population Mitochondria Different-Phenotype (%) [8]: 9%
- Population Normal (%) [8]: 99%
- Population Pyknosed Nuclei (%) [8]: 7%
- Population Tubulin-Different-Phenotype (%) [8]: 14%
- Total Cell Count [8]: 130
- Population Apoptotic (%) [9]: 91%
- Population Fragmented Nuclei (%) [9]: 35%
- Population Healthy Nuclei (%) [9]: 53%
- Population Hoechst High Intensity Objects (%) [9]: 10%
- Population Membrane Permeable-Phenotype (%) [9]: 6%
- Population Mitochondria Different-Phenotype (%) [9]: 1%
- Population Mitotic Cells (%) [9]: 8%
- Population Normal (%) [9]: 89%
- Population Pyknosed Nuclei (%) [9]: 10%
- Population Tubulin-Different-Phenotype (%) [9]: 2%
- Total Cell Count [9]: 353
- Population Apoptotic (%) [10]: 90%
- Population Fragmented Nuclei (%) [10]: 12%
- Population Healthy Nuclei (%) [10]: 79%
- Population Hoechst High Intensity Objects (%) [10]: 1%
- Population Membrane Permeable-Phenotype (%) [10]: 4%
- Population Mitotic Cells (%) [10]: 9%
- Population Normal (%) [10]: 98%
- Population Pyknosed Nuclei (%) [10]: 7%
- Population Tubulin-Different-Phenotype (%) [10]: 1%
- Total Cell Count [10]: 270
- Population Apoptotic (%) [11]: 100%
- Population Fragmented Nuclei (%) [11]: 36%
- Population Healthy Nuclei (%) [11]: 51%
- Population Hoechst High Intensity Objects (%) [11]: 7%
- Population Membrane Permeable-Phenotype (%) [11]: 9%
- Population Mitochondria Different-Phenotype (%) [11]: 4%
- Population Mitotic Cells (%) [11]: 0%
- Population Normal (%) [11]: 92%
- Population Pyknosed Nuclei (%) [11]: 12%
- Population Tubulin-Different-Phenotype (%) [11]: 4%
- Total Cell Count [11]: 289
- Population Fragmented Nuclei (%) [12]: 25%
- Population Healthy Nuclei (%) [12]: 70%
- Population Hoechst High Intensity Objects (%) [12]: 2%
- Population Membrane Permeable-Phenotype (%) [12]: 10%
- Population Normal (%) [12]: 97%
- Population Pyknosed Nuclei (%) [12]: 4%
- Population Tubulin-Different-Phenotype (%) [12]: 7%
- Total Cell Count [12]: 179
